Source: ChEMBL document CHEMBL1255303, “In vitro and in vivo antifungal activities of T-2307, a novel arylamidine” (2008)
Activity calls are given as the source filed them. Starred links: 1 amine or outer side, 2 acyl side, 3 side chain; linkers in the order of their positions; H or OH if unused. Positions of bridges follow the written chain, without caps; N, C: chain ends. Non-standard residues stand in square brackets, D forms with d. Residues, ends and D or L forms follow the SMILES beside them. *: point of attachment. hTyr(3S-OH,4S-OH,3'-OSO3H) = N[C@H](C(=O)O)[C@H](O)[C@@H](O)c1ccc(O)c(OS(=O)(=O)O)c1; Orn(4R-OH,5R-OH) = O=C([C@H](C[C@@H](O)[C@@H](O)N[*:3])N[*:1])[*:2]; Pro(3S-OH,4S-Me) = C[C@H]1CN[C@H](C(=O)O)[C@H]1O; X1 = CCCCCOc1ccc(-c2cc(-c3ccc(C(=O)*)cc3)no2)cc1; Gln(3R-OH) = NC(=O)C[C@@H](O)[C@H](N)C(=O)O; Hyp = O=C(O)[C@@H]1C[C@@H](O)CN1

Tests used:
Candida albicans [1] = assay: Antifungal activity against Candida albicans ATCC MYA-573 after 47 hrs by broth microdilution method; type: functional; details: ATCC MYA-573, 47 h
Procedure, shortened: (§1)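 Fluconazole-resistant or susceptible-dose-dependent ATCC C. albicans strains were tested by CLSI M27-A2 broth microdilution in RPMI 1640–0.165 M MOPS, pH 7.0, with a final inoculum of 1.1–1.5 × 10^3 CFU/ml at 35°C for about 47 h. MIC was the lowest concentration with a prominent (~50%) turbidity decrease relative to growth control; amphotericin B was read at complete inhibition.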

Candida dubliniensis = assay: Antifungal activity against Candida dubliniensis ATCC MYA-577 after 48 hrs by broth microdilution method; type: functional; details: ATCC MYA-577, 48 h
Procedure, shortened: (§2)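 CLSI M27-A2 (yeasts) / M38-A (moulds) broth microdilution in RPMI 1640 buffered to pH 7.0 with 0.165 M MOPS. Malassezia furfur got the same medium supplemented with glucose, bile salts, glycerol, glycerol monostearate and Tween 20. Final inoculum 0.65 × 10^3–2.5 × 10^3 CFU/ml for yeasts and 0.87 × 10^4–3.8 × 10^4 CFU/ml for filamentous fungi. Incubation at 35°C except M. racemosus and F. solani, which were held at 30°C.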

Aspergillus fumigatus [2] = assay: Antifungal activity against Aspergillus fumigatus IFM 46895 infected ICR mouse assessed as delay in mortality of mouse at 1 mg/kg after 6 days; type: functional, organism-based; parameters: dose 1 mg/kg
Procedure, shortened: (§3)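 Male ICR mice, 4 weeks old and SPF, were made neutropenic with intraperitoneal cyclophosphamide. The schedule was 200 mg/kg on day −3 (day −4 for Cryptococcus) plus 100 mg/kg on day +1. Infection was by tail-vein injection of 0.2 ml suspension: C. albicans 3.0 × 10^4, C. neoformans 9.1 × 10^4, A. fumigatus conidia 8.4 × 10^4 CFU/mouse. Drugs were given subcutaneously once daily for 7 days from 2 h post-infection; controls received saline. Groups had 8–10 mice.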

Pichia kudriavzevii = assay: Antifungal activity against Candida krusei IFO 0584 after 48 hrs by broth microdilution method; type: functional; details: IFO 0584, 48 h; procedure, shortened: as §2
Fusarium solani = assay: Antifungal activity against Fusarium solani IFO 31093 after 48 hrs by broth microdilution method; type: functional; details: IFO 31093, 48 h; procedure, shortened: as §2
Aspergillus fumigatus [3] = assay: Antifungal activity against Aspergillus fumigatus clinical isolates after 48 hrs by broth microdilution method; type: functional
Procedure, shortened: (§4)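 Clinical isolates from Japanese hospitals or culture collections were tested by broth microdilution in RPMI 1640-MOPS. Inoculum was 0.57 × 10^3–2.5 × 10^3 CFU/ml for yeasts and 0.4 × 10^4–3.3 × 10^4 CFU/ml for filamentous fungi. Incubation was at 35°C for about 48 h, or 72 h where footnoted. Results were summarised as MIC range, MIC50 and MIC90.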

Aspergillus flavus = assay: Antifungal activity against Aspergillus flavus NBRC 6343 after 48 hrs by broth microdilution method; type: functional; details: NBRC 6343, 48 h; procedure, shortened: as §2
Nakaseomyces glabratus = assay: Antifungal activity against Candida glabrata clinical isolates after 48 hrs by broth microdilution method; type: functional; procedure, shortened: as §4
Lichtheimia corymbifera = assay: Antifungal activity against Absidia corymbifera NBRC 4009 after 24 hrs by broth microdilution method; type: functional; details: NBRC 4009, 24 h; procedure, shortened: as §2
Candida parapsilosis = assay: Antifungal activity against Candida parapsilosis clinical isolates after 48 hrs by broth microdilution method; type: functional; details: Lodderomyces parapsilosis
Procedure, shortened: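 Japanese hospital Candida isolates were tested by CLSI M27-A2 broth microdilution in RPMI 1640–MOPS, pH 7.0, with inocula of 0.57–2.5 × 10^3 CFU/ml at 35°C for about 48 h. Inocula came from 24-h potato dextrose agar cultures. MIC was the lowest concentration with about 50% turbidity reduction versus growth control (complete inhibition for amphotericin B). Range, MIC50 and MIC90 were reported.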

Candida tropicalis [4] = assay: Antifungal activity against Candida tropicalis IFO 1400 after 48 hrs by broth microdilution method; type: functional; details: IFO 1400, 48 h; procedure, shortened: as §2
Mucor racemosus = assay: Antifungal activity against Mucor racemosus NBRC5403 after 24 hrs by broth microdilution method; type: functional; details: NBRC5403, 24 h
Candida albicans [5] = assay: Antifungal activity against Candida albicans ATCC MYA-574 after 47 hrs by broth microdilution method; type: functional; details: ATCC MYA-574, 47 h
Procedure, shortened: (§5)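 Fluconazole-resistant or susceptible-dose-dependent C. albicans ATCC strains were tested by broth microdilution in RPMI 1640-MOPS. Inoculum was 1.1 × 10^3–1.5 × 10^3 CFU/ml, with incubation at 35°C for about 47 h. Yeast MIC was read as about 50% turbidity decrease relative to growth control, except amphotericin B, read at complete inhibition.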

Aspergillus fumigatus [6] = assay: Antifungal activity against Aspergillus fumigatus IFM 46895 infected ICR mouse after 6 days; type: functional; details: IFM 46895, 144 h; procedure, shortened: as §3
Scedosporium boydii = assay: Antifungal activity against Pseudallescheria boydii NBRC 32229 after 72 hrs by broth microdilution method; type: functional; details: NBRC 32229, 72 h; procedure, shortened: as §2
Aspergillus fumigatus [7] = assay: Antifungal activity against Aspergillus fumigatus IFM 46895 after 48 hrs by broth microdilution method; type: functional; details: IFM 46895, 48 h; procedure, shortened: as §2
Candida tropicalis [8] = assay: Antifungal activity against Candida tropicalis clinical isolates after 48 hrs by broth microdilution method; type: functional; procedure, shortened: as §4
Cryptococcus neoformans = assay: Antifungal activity against Cryptococcus neoformans ATCC 90113 after 72 hrs by broth microdilution method; type: functional; details: ATCC 90113, 72 h; procedure, shortened: as §2
Candida albicans [9] = assay: Antifungal activity against Candida albicans ATCC 90028 after 48 hrs by broth microdilution method; type: functional; details: ATCC 90028, 48 h; procedure, shortened: as §2
Candida albicans [10] = assay: Antifungal activity against Candida albicans ATCC 96901 after 47 hrs by broth microdilution method; type: functional; details: ATCC 96901, 47 h; procedure, shortened: as §1
Aspergillus niger = assay: Antifungal activity against Aspergillus niger NBRC 33023 after 48 hrs by broth microdilution method; type: functional; details: NBRC 33023, 48 h; procedure, shortened: as §2
Candida albicans [11] = assay: Antifungal activity against Candida albicans ATCC MYA-2732 after 47 hrs by broth microdilution method; type: functional; details: ATCC MYA-2732, 47 h; procedure, shortened: as §5
Trichophyton rubrum = assay: Antifungal activity against Trichophyton rubrum NBRC 5467 after 72 hrs by broth microdilution method; type: functional; details: NBRC 5467, 72 h; procedure, shortened: as §2
Candida albicans [12] = assay: Antifungal activity against Candida albicans ATCC 64550 after 47 hrs by broth microdilution method; type: functional; details: ATCC 64550, 47 h; procedure, shortened: as §5
Aspergillus nidulans = assay: Antifungal activity against Aspergillus nidulans NBRC 33017 after 48 hrs by broth microdilution method; type: functional; details: NBRC 33017, 48 h; procedure, shortened: as §2

CCCCCOc1ccc(-c2cc(-c3ccc(C(=O)N[C@H]4C[C@@H](O)[C@@H](O)NC(=O)[C@@H]5[C@@H](O)[C@@H](C)CN5C(=O)[C@H]([C@H](O)CC(N)=O)NC(=O)[C@H]([C@H](O)[C@@H](O)c5ccc(O)c(OS(=O)(=O)O)c5)NC(=O)[C@@H]5C[C@@H](O)CN5C(=O)[C@H]([C@@H](C)O)NC4=O)cc3)no2)cc1 [MICAFUNGIN] (X1-[Orn(4R-OH,5R-OH)]T[Hyp][hTyr(3S-OH,4S-OH,3'-OSO3H)][Gln(3R-OH)][Pro(3S-OH,4S-Me)]; lactam 1-C)
4 µg/mL: MIC90 (Candida parapsilosis)
active: Activity (Aspergillus fumigatus [2])
8 µg/mL: MFC (Candida dubliniensis)
2 µg/mL: MIC50 (Candida parapsilosis)
32 µg/mL: MIC (Lichtheimia corymbifera) | MIC (Mucor racemosus)
0.5 µg/mL: MIC (Scedosporium boydii)
0.0625 µg/mL: MIC (Candida albicans [1]) | MIC (Aspergillus flavus) | MIC50 (Nakaseomyces glabratus) | MIC90 (Nakaseomyces glabratus) | MIC (Candida tropicalis [4]) | MIC (Candida albicans [5]) | MIC (Candida tropicalis [8]) | MIC50 (Candida tropicalis [8]) | MIC (Candida albicans [12])
> 64 µg/mL: MFC (Fusarium solani) | MIC (Fusarium solani) | MFC (Aspergillus flavus) | MFC (Lichtheimia corymbifera) | MFC (Candida tropicalis [4]) | MFC (Mucor racemosus) | MFC (Scedosporium boydii) | MFC (Aspergillus fumigatus [7]) | MFC (Cryptococcus neoformans) | MIC (Cryptococcus neoformans) | MFC (Aspergillus niger) | MFC (Trichophyton rubrum) | MFC (Aspergillus nidulans)
0.125 µg/mL: MIC (Candida dubliniensis) | MIC (Pichia kudriavzevii) | MIC90 (Candida tropicalis [8]) | MFC (Candida albicans [9]) | MIC (Candida albicans [10]) | MIC (Candida albicans [11])
0.0313 µg/mL: MIC (Aspergillus fumigatus [3]) | MIC50 (Aspergillus fumigatus [3]) | MIC90 (Aspergillus fumigatus [3]) | MIC (Aspergillus fumigatus [7]) | MIC (Candida albicans [9]) | MIC (Aspergillus niger) | MIC (Trichophyton rubrum) | MIC (Aspergillus nidulans)
0.699 mg/kg: ED50 (Aspergillus fumigatus [6])
0.25 µg/mL: MFC (Pichia kudriavzevii)

C[C@@H](c1ncncc1F)[C@](O)(Cn1cncn1)c1ccc(F)cc1F [VORICONAZOLE]
4 µg/mL: MFC (Aspergillus fumigatus [7])
0.0625 µg/mL: MIC (Candida tropicalis [4]) | MIC50 (Candida tropicalis [8]) | MIC90 (Candida tropicalis [8]) | MIC (Cryptococcus neoformans)
> 64 µg/mL: MFC (Candida dubliniensis) | MFC (Lichtheimia corymbifera) | MFC (Candida tropicalis [4]) | MFC (Mucor racemosus) | MIC (Mucor racemosus) | MFC (Scedosporium boydii) | MFC (Cryptococcus neoformans) | MFC (Candida albicans [9]) | MFC (Trichophyton rubrum)
0.25 µg/mL: MIC (Candida albicans [1]) | MIC (Candida albicans [5]) | MIC (Candida albicans [11]) | MIC (Candida albicans [12]) | MFC (Aspergillus nidulans)
1 µg/mL: MIC50 (Aspergillus fumigatus [3]) | MIC90 (Aspergillus fumigatus [3]) | MFC (Aspergillus flavus) | MIC (Scedosporium boydii)
0.0156 µg/mL: MIC50 (Candida parapsilosis)
2 µg/mL: MFC (Pichia kudriavzevii)
32 µg/mL: MIC (Lichtheimia corymbifera)
0.0039 µg/mL: MIC (Candida albicans [9])
0.0078 µg/mL: MIC (Candida dubliniensis)
8 µg/mL: MFC (Fusarium solani) | MIC (Fusarium solani)
0.0313 µg/mL: MIC90 (Candida parapsilosis) | MIC (Trichophyton rubrum)
0.5 µg/mL: MIC (Aspergillus flavus) | MIC90 (Nakaseomyces glabratus) | MIC (Aspergillus fumigatus [7]) | MIC (Candida albicans [10]) | MIC (Aspergillus niger)
16 µg/mL: MFC (Aspergillus niger)
0.125 µg/mL: MIC (Pichia kudriavzevii) | MIC50 (Nakaseomyces glabratus) | MIC (Aspergillus nidulans)
